# VIM-2 inh = inhibitors of Pseudomonas aeruginosa VIM-2 metallo-beta-lactamase; purified VIM-2, nitrocefin hydrolysis, epi-absorbance fluorescence; inhibition, % at 5.6 µM; 290,000 tested, 0.89% active;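 active = inhibition above the mean of all tested compounds plus 3 SD, cutoff set per screening run, cut at about 7.5% in these data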;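 also: red hydrolysis product quenches plate fluorescence so inhibitors raise well fluorescence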
# ERp5 inh = blocks human ERp5 reductase activity on insulin. Q15084. ERp5 insulin aggregation, absorbance 650 nm, 90 min. inhibition, % at 9.99 µM. 350,000 tested, 0.05% active. AID 651711;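 active = mean replicate inhibition above about 25%, with every replicate also reaching it, limit read from the data, passing the limit was not always enough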
# Target sequence (Q15084 whole entry, looked up): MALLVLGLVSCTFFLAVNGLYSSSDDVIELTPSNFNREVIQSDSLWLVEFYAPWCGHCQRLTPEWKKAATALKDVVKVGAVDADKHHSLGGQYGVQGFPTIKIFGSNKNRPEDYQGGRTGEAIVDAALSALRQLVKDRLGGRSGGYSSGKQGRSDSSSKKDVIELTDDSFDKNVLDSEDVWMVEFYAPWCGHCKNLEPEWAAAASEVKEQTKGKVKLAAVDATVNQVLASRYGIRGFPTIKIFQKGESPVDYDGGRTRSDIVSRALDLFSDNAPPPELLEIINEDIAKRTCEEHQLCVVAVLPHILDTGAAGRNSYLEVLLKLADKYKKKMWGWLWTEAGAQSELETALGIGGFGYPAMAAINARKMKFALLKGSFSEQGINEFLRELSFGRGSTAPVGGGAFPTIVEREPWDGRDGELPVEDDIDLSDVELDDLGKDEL
# PglD inh = inhibitors of Campylobacter jejuni PglD acetyltransferase; purified PglD enzyme, DTNB colorimetric CoA detection; inhibition, % at 12.5 µM; 360,000 tested, 0.098% active; in the data active = inhibition above about 16%, passing the limit was not always enough
# PvdQ inh = P. aeruginosa PvdQ acylase inhibition | purified PvdQ acylase, fluorescence plate reader | 340,000 tested, 0.063% active | inhibition, % at 10 µM | AID 488965; in the data active = inhibition above about 30%, passing the limit was not always enough
# IMP-1 inh-1 = inhibitors of Pseudomonas aeruginosa IMP-1 metallo-beta-lactamase; inhibition, % at 5.6 µM; 290,000 tested, 0.45% active; purified IMP-1, nitrocefin hydrolysis, epi-absorbance fluorescence;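 active = inhibition above the mean plus 3 SD of all compounds in the same screening run, cut at about 4.5% in these data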
#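 Assay system: purified IMP-1; Quantity: IMP-1 0.2 nM before substrate addition; Medium: HEPES buffer pH 7.1 with ZnSO4 and Brij 35; Incubation: 15 min enzyme–compound preincubation, then 25 min nitrocefin reaction, 25 °C; Signal: fluorescence quenching readout, ex 480/em 530 nm; Controls: DMSO with and without IMP-1; Repeats: singlicate testing.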
# PDI inh = inhibitors of human protein disulfide isomerase; P07237; PDI insulin aggregation turbidity, A650, 90 min; inhibition, % at 10 µM; 350,000 tested, 0.052% active;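 active = mean inhibition across replicates of 30% or more, whatever share of single replicates reach that level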
# IMP-1 inh-2 = blocks IMP-1 metallo-beta-lactamase in VIM-2 selectivity screen. shares compounds with VIM-2 inh. purified IMP-1, nitrocefin hydrolysis, epi-absorbance fluorescence. inhibition, % at 5.6 µM. 1,300 tested, under 10 active; call rule not given here
# VIM-2 FRET inh = counter-screen for VIM-2 inhibitors: epi-absorbance artifacts via FRET; shares compounds with VIM-2 inh; purified VIM-2, CCF2 FRET substrate hydrolysis; inhibition, % at 5.6 µM; 1,300 tested, 23% active; AID 1857;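 active = inhibition above the mean of all tested compounds plus 3 SD, cut at about 19% in these data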
# TEM-1 counter = TEM-1 inhibition, counter-screen for VIM-2 inhibitors | inhibition, % at 5.6 µM | shares compounds with VIM-2 inh | 1,300 tested, 3% active | Purified TEM-1, nitrocefin hydrolysis, epi-absorbance fluorescence;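 active = inhibition above that campaign's mean inhibition plus 3 SD, cut at about 0.46% in these data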
# Target sequence (P62593 whole entry, looked up): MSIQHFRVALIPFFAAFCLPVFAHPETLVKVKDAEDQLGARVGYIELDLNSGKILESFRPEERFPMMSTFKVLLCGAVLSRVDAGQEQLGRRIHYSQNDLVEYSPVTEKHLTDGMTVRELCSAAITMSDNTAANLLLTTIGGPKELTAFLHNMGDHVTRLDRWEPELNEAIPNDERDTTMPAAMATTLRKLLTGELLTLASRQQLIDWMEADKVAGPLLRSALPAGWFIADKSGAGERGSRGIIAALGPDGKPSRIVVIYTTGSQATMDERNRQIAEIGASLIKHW
# VIM-2 confirm 2 = confirmation of P. aeruginosa VIM-2 metallo-beta-lactamase inhibitors; shares compounds with VIM-2 inh; purified VIM-2, nitrocefin hydrolysis, epi-absorbance; inhibition, % at 5.6 µM; 1,300 tested, 96% active; AID 2187;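 active = inhibition of the VIM-2 beta-lactamase enzyme above about 11% from the earlier first-round screen, limit read from the data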
# Numbers stand for hits; . = inactive; / = no result shown. Shown are actives, neighbours in structure and some others; about 1% of the full set was active somewhere.
SMILES,VIM-2 inh,ERp5 inh,PglD inh,PvdQ inh,IMP-1 inh-1,PDI inh,IMP-1 inh-2,VIM-2 FRET inh,TEM-1 counter,VIM-2 confirm 2
CC(Oc1ccc2c3c(c(=O)oc2c1)CCC3)C(=O)NC1CCN(Cc2ccccc2)CC1 (stereo unspecified),22,.,.,.,.,.,.,.,.,31
C[C@@H]1CN([C@@H](C)CO)C(=O)c2cc(C3=CCCCC3)cnc2O[C@@H]1CN(C)C(=O)c1cccnc1,/,.,.,/,/,/,/,/,/,/
CCC(=O)N1[C@@H](CO)[C@@H](c2ccccc2)C12CN(C(=O)c1ccc(F)cc1)C2,/,.,/,/,/,/,/,/,/,/
C[C@@H]1CN([C@H](C)CO)C(=O)c2cc(C#CC3CCCCC3)cnc2O[C@@H]1CN(C)Cc1ccncc1,/,.,.,/,/,/,/,/,/,/
CCN1CCN(c2ncc(C(=O)Nc3ccccc3C(=O)OC)c3ccccc23)CC1,18,/,.,.,.,.,.,.,.,30
Cc1cc(OC(C)C(=O)NCCCn2ccnc2)c2c(C)c(C)c(=O)oc2c1 (stereo unspecified),64.2,.,.,.,.,.,.,.,.,74.0
COc1ccccc1C(=O)Nc1ccc(S(=O)(=O)N2CCN(C)CC2)cc1,/,/,.,.,/,.,/,/,/,/
Cc1ccc(S(=O)(=O)n2[nH]c(=O)cc2NC(=O)c2cccs2)cc1,70,/,/,/,.,/,.,91,.,84
S=c1[nH]nc(CN2CCCC2)n1Cc1ccccc1,.,.,/,.,.,.,/,/,/,/
CCOC(=O)c1c(C)n(C)c2ccc(OCC(O)Cn3c(C)nc4ccccc43)cc12 (stereo unspecified),.,/,.,.,.,.,/,/,/,/
Cn1nc(-c2ccc(C(=O)N3CCN(CCO)CC3)cc2)c2ccccc2c1=O,65,/,.,.,.,.,.,.,.,69
Cc1ccc(-c2nn(C)c(=O)c3ccccc23)cc1S(=O)(=O)NCCN1CCOCC1,14,/,.,.,.,.,.,.,.,28
Cn1c(C(=O)NCCCN2CCOCC2)cc2c(=O)n(C)c3ccccc3c21,18,.,.,.,.,/,.,.,.,28
COc1cccc(-c2ccc3c(c2)[C@@H]2[C@@H](CCN2C(=O)C2CCCC2)[C@H](CO)N3)c1,/,.,/,/,/,/,/,/,/,/
Cn1c(C(=O)NCCN2CCN(Cc3ccccc3)CC2)cc2c(=O)n(C)c3ccccc3c21,/,.,.,.,/,/,/,/,/,/
COc1ccc(-c2cc(C(F)(F)F)n3nc(C(=O)NCCCn4ccnc4)cc3n2)cc1,29,/,.,.,.,.,.,.,.,48
C[C@H]1CN([C@@H](C)CO)C(=O)c2cc(NC(=O)CCCCCC(=O)Nc3ccccc3N)ccc2O[C@H]1CN(C)CC1CCCCC1,/,.,/,/,/,/,/,/,/,/
C[C@H]1CN([C@@H](C)CO)C(=O)c2cccc(NC(=O)c3nc4ccccc4s3)c2O[C@H]1CN(C)C(=O)Nc1ccc(C(F)(F)F)cc1,/,.,.,/,/,/,/,/,/,/
Cc1ccc(-c2c(C(=O)O)c(C(=O)O)c3n2CSC3)cc1,34,.,.,.,.,.,.,52,.,37
C[C@@H](NC(=O)[C@@H]1[C@@H](CO)[C@@H]2Cn3c(ccc(-c4cccnc4)c3=O)[C@@H]2N1C)c1ccccc1,/,.,.,/,/,/,/,/,/,/
Cc1ccc(NC(=O)C(CC(C)C)NC(N)=O)cc1 (stereo unspecified),.,.,/,.,.,.,/,/,/,/
O=C(O)c1c(C(=O)O)c(-c2ccc(Br)cc2)n2c1CSC2,43,.,.,.,.,.,.,68,.,50
CN1CCN(C(=O)CSc2nc(-c3ccco3)cc(C(F)(F)F)n2)CC1,43,.,.,.,.,.,.,.,.,57
CCn1c(-c2ccco2)n[nH]c1=S,.,/,.,.,.,.,/,/,/,/
CCOc1ccccc1N(C)C(=O)c1cc2c(=O)n(CC)c3ccccc3c2s1,.,.,.,.,.,.,/,/,/,/
SMILES,VIM-2 inh,ERp5 inh,PglD inh,PvdQ inh,IMP-1 inh-1,PDI inh,IMP-1 inh-2,VIM-2 FRET inh,TEM-1 counter,VIM-2 confirm 2
COc1cc2nc(NCCCN3CCN(C)CC3)n3nc(-c4ccccc4)nc3c2cc1OC,28,/,.,.,.,.,.,.,.,48
Cc1c(NC(=S)N/N=C/c2ccc(Br)cc2)c(=O)n(-c2ccccc2)n1C,.,.,/,.,.,.,/,/,/,/
CN(C)CC(=O)Nc1ccc2c(c1)[C@H]1C[C@H](CC(=O)NCc3ccccc3F)O[C@H](CO)[C@H]1O2,/,/,.,/,/,/,/,/,/,/
O=C(O)c1ccccc1C(=O)c1ccc(Oc2ccccc2)cc1,22,.,/,.,.,.,.,44,.,24
COCC(=O)N(C)C[C@@H]1Oc2cc(-c3ccc(C#N)cc3)ccc2S(=O)(=O)N([C@H](C)CO)C[C@@H]1C,/,.,.,/,/,/,/,/,/,/
CN(C)S(=O)(=O)c1cccc(NC(=S)N/N=C/C(c2ccccc2)c2ccccc2)c1,20.5,/,.,.,.,.,.,35.0,.,22.8
COC(=O)c1c(NC(=O)C(=O)NCCCN2CCOCC2)sc2c1CCC2,14,.,.,.,.,.,.,.,.,25
O=C(NNS(=O)(=O)c1ccccc1)c1sccc1-n1cccc1,.,/,.,.,.,.,/,/,/,/
O=C(Nc1ccccc1)N1C[C@@H]2[C@H](c3ccccc31)[C@@H](CO)N2C(=O)c1ccccc1F,/,.,.,/,/,/,/,/,/,/
CCN(CC)CCCNC(=O)c1cc2c(=O)n(CC)c3ccccc3c2s1,14,.,.,.,.,.,.,.,.,21
COn1c(=O)c(=O)n(O)c2ccccc21,.,/,/,.,.,.,/,/,/,/
CC(C)Sc1nc(SCC(=O)O)c2c3c(sc2n1)COC(C)(C)C3,24,.,.,.,.,.,.,23,.,8.8
C[C@H]1CN([C@@H](C)CO)C(=O)c2cc(NS(C)(=O)=O)ccc2O[C@H]1CN(C)Cc1ccc(C(F)(F)F)cc1,/,.,.,/,/,/,/,/,/,/
Cc1c(OCC(=O)N[C@@H](CSCc2ccccc2)C(=O)O)ccc2c3c(c(=O)oc12)CCC3,13.1,.,.,.,.,/,.,.,.,19.3
COc1ccc(N2CCN(C(=O)Cc3coc4cc(C)ccc34)CC2)cc1,.,.,/,.,.,.,/,/,/,/
CC(/C=N/NC(=S)Nc1cccc(S(=O)(=O)N(C)C)c1)c1ccccc1 (stereo unspecified),46.2,.,.,.,.,.,.,67.2,.,51.9
CNC(=S)Nc1ccc(Cc2ccncc2)cc1,.,.,.,.,.,.,/,/,/,/
COc1cccc(C(=O)NC2CC3CCCC(C2)N3CC(=O)Nc2ccc(N(C)C)cc2)c1 (stereo unspecified),.,/,.,.,.,.,/,/,/,/

# Screening data from PubChem.
